# This is a sample that favours compounds with a hit; in the whole collection about 2.3% have one here.
# ABCG2 inh – blocks JC-1 efflux by human ABCG2 transporter; IgMXP3 cells, flow cytometry; 0.1% of 190,000 active; inhibition, % at 6.6 µM;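 active means inhibition above 80%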;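 further: 0% = DMSO and 100% = nicardipine control wells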
#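 Test system: IgMXP3 (ABCG2) plus far-red-tagged CCRF-Adr (ABCB1) cells / Amount: 3 million cells/mL in well / Reagent: JC-1 transporter substrate / Timing: 10 min compound exposure, 25 °C / Signal: flow cytometry, 530 nm JC-1 signal / Read-out: percent efflux inhibition, scaled nicardipine 100% to DMSO 0% / Benchmarks: nicardipine as high control, DMSO as low control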
# Ins promoter up – MIN6 insulin promoter up-regulation | MIN6 insulin promoter-GFP reporter, high-content imaging; stronger effect = higher value | z-score at 5 µM | 0.3% of 190,000 active;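 active means z-score above 3 at 5 µM with at least 500 cells counted in the well; inconclusive means wells under 500 cells, flagged as cytotoxic or low count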
# Autophagy mod – autophagy modulation, high-content screen. MEF GFP-LC3 puncta imaging; test concentration mostly 10 µM. calls only at 10 µM (by protocol). 0.98% of 190,000 active. AID 463193;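 active means percentage of spot-positive cells more than 3 SD above its plate mean, without a fluorescence outlier flag or 80% toxicity; inconclusive means no clear call, values can overlap the other calls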;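 further: spot-positive cell cutoff set from DMSO-treated cells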
# ROMK primary – modulators of human ROMK potassium channel | Tet-inducible ROMK, thallium flux fluorescence; actives lie on both sides | B-score at 10 µM | 2% of 130,000 active;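 active means signal ratio slope over the read window, or its plate-corrected B-score, at least 3 SD from the plate mean, either direction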;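 further: B-score of the F/F0 ratio slope over 7 to 12 s after thallium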
# Target sequence (P48048 whole entry, looked up): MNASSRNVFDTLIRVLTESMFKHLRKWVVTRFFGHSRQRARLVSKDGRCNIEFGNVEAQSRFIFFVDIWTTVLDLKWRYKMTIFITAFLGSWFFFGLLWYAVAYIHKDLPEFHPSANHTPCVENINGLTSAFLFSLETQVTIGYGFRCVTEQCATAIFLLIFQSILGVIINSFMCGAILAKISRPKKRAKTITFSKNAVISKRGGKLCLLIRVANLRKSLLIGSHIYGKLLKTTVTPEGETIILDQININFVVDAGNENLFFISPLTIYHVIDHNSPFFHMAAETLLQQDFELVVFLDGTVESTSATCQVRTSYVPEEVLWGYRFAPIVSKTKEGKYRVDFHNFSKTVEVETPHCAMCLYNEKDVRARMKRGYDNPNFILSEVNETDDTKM
# ABCB1 inh – human ABCB1 inhibition, ABCG2 as counter-screen | CCRF-Adr cells, JC-1 efflux, flow cytometry | AID 1326 | P08183 | 0.067% of 190,000 active | inhibition, % at 6.6 µM; in the data active means inhibition above about 40%;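 further: 0% = vehicle and 100% = reference inhibitor; higher value means more JC-1 retained so stronger ABCB1 efflux block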
# sdo1 growth – compounds rescuing growth of sdo1-depleted yeast, bone marrow failure model | z-score at 10 µM | 0.21% of 140,000 active | AID 817 | S. cerevisiae sdo1-depleted JHY4D growth rescue, OD600 30 h; stronger effect = higher value; pdr5 snq2 efflux-pump mutant strain;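 active means z-score above 3 at both the 24 hr and the 30 hr optical density reads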;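 further: z-score against mean and SD of all compound wells on the same plate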
# ROMK retest – confirmation of human ROMK potassium channel modulators; AID 1917; 54% of 3,000 active; normalized thallium flux (F/F0 slope) at 10 µM; shares compounds with ROMK primary; ROMK thallium flux, fluorescence ratio; stronger effect = lower value;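 active means Flux at 10 µM at least 3 SD below or above vehicle control mean in one or both replicates; inconclusive means no clear call, values can overlap the other calls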
# Numbers without * were called inactive; i = inactive; ? = inconclusive; nt = no result given.
SMILES,ABCG2 inh,Ins promoter up,Autophagy mod,ROMK primary,ABCB1 inh,sdo1 growth,ROMK retest
O=C1C(Br)=Cc2cccc3cccc1c23,nt,0.67,nt,nt,nt,nt,0.049*
O=C(O)c1cccc(N/N=C/c2ccc(F)c(F)c2)c1,-2,-0.76,i,1.6,0,nt,nt
O=C(NCCc1ccccc1F)C1CCCN1S(=O)(=O)c1ccc2ccccc2c1 (stereo not drawn),2,nt,i,-3.5*,2,-1.6,0.056*
CC(=O)Nc1cccc2c1C(=O)N(c1ccc(C)cc1)C2=O,13,0.19,i,-2.7*,1,0.45,0.076
Cc1nc2cc(NS(=O)(=O)c3ccc(Br)cc3)ccc2n1C,18,nt,i,-1.3,1,nt,nt
CC(=O)N1CCN(c2ccccc2NC(=O)COc2cc(C)ccc2C(C)C)CC1,4,-0.57,i,nt,2,-0.56,0.078
Cc1ccc(NC(=O)c2ccccc2O)cc1,13,0.21,i,nt,0,-1.4,0.065*
COc1ccccc1NC(=O)C1=C(C)NC(SCC(=O)Nc2ccc(C(=O)O)cc2)=C(C#N)C1c1cccs1 (stereo not drawn),nt,0.13,nt,nt,nt,nt,nt
COCCNC(=S)N1CCc2cc(OC)c(OC)cc2C1COc1ccc(C(C)C)cc1 (stereo not drawn),34,-0.82,i,nt,5,0.56,nt
CN(C)c1nc(Oc2ccc(C(=O)OCC(=O)Nc3ccccc3)cc2)nc(N(C)C)n1,-1,0.44,i,nt,0,-1.3,0.08
CCc1c(C)c(C#N)c2[nH]c3ccccc3n2c1=S,nt,-0.05,nt,nt,nt,nt,nt
CCN1CCc2nc3ccccc3c(C(=O)Nc3ccc(F)cc3)c2C1,nt,-0.32,nt,-3.3*,nt,nt,0.074
COc1ccc(CC(=O)N2CCC(c3ccccc3)C2)cc1 (stereo not drawn),1,0.03,i,0.77,0,nt,nt
Cc1cccc(NC(=O)CSc2nncn2-c2ccccn2)c1,11,1.2,i,0.96,-2,nt,nt
COc1nccnc1NS(=O)(=O)c1ccc(N=Cc2c(C)[nH]n(-c3ccc(C)c(C)c3)c2=O)cc1,6,1.6,i,2.3*,0,0.4,0.086
COC(=O)C1=C(C)NC(=S)NC1c1ccc(OC(=O)c2ccco2)cc1 (stereo not drawn),1,nt,i,-0.48,1,nt,nt
CCc1ccc(/C=C2\SC(N3CCCC3)=NC2=O)cc1,58,-0.42,i,-1.1,2,nt,nt
c1ccc2c(-c3[nH]ncc3CNCCCn3ncc4ccccc43)cccc2c1,1,0.85,i,-1.8*,0,nt,?
O=C(/C=C/c1cn(CC(O)CN2CCCCC2)c2ccccc12)c1ccccc1 (stereo not drawn),nt,0.77,nt,nt,nt,nt,0.057*
O=C(Nc1ccc(O)cc1)C1CC=CCC1 (stereo not drawn),2,-0.48,i,nt,1,0.7,0.073
O=C(NC(=S)Nc1ccc(CN2CCCCC2)cc1)c1cc2ccccc2o1,nt,0.21,nt,-0.0042,nt,nt,nt
CCn1cc(C(=O)OCC(=O)OC2CC(C)CCC2C(C)C)c(=O)c2ccc(C)nc21 (stereo not drawn),9,1.1,i,2.7*,2,0.15,0.064*
CC(C)C(c1nnnn1C1CCCC1)N1CCC(C(N)=O)CC1 (stereo not drawn),2,-0.53,i,0.94,0,nt,nt
C/C=C/c1ccc(OCC(=O)OCc2csc(Nc3ccc(C)cc3)n2)c(OC)c1,13,0.15,i,-2.6*,0,-0.77,0.065*
CC1(C)C2CC=C(/C=N/NC(=S)Nc3cccnc3)C1C2 (stereo not drawn),1,0.41,i,-3.1*,0,nt,0.078
O=C(NNC(=S)NC1CCCCC1)c1ccccc1O,9,0.38,i,0.4,0,nt,nt
Cc1cc2c(cc1C)N(C(=O)CSc1nncn1C)C(C)(C)c1ssc(=S)c1-2,1,nt,i,-3.5*,1,-0.6,0.064*
Cn1c(SCc2nnc3n2CCCCC3)nc2ccccc21,0,0.68,i,nt,5,-1.6,0.081
CCOC(=O)C1CCCN(C(=O)c2cn(C)c3ccc(S(=O)(=O)N4CCCC4)cc3c2=O)C1 (stereo not drawn),2,0.24,i,0.83,0,0.62,nt

# Assay outcomes (PubChem BioAssay)
